Source: ChEMBL document CHEMBL1255219, “Discovery of a β-d-2'-deoxy-2'-α-fluoro-2'-β-C-methyluridine nucleotide prodrug (PSI-7977) for the treatment of hepatitis C virus” (J Med Chem, 2010)

Assays:
[1] = test system: Rattus norvegicus; assay: Cmax in rat liver assessed as 2'-F-2'-C-Methyluridine-5''-TP level at 50 mg/kg, po; format: ADME, organism-based; parameters: dose 50 mg/kg, route oral; settings: in vivo
Outline: (§1)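 Rats given a single oral gavage dose of 50 mg/kg in 0.5% carboxymethylcellulose sodium, 5 mL/kg. Livers taken at 0.5, 1, 2, 4, 6 and 12 h after CO2 sacrifice and ice-cold saline perfusion, then snap-frozen. Homogenized in 3 volumes of cold 70% methanol with 20 mM EDTA/EGTA. Triphosphate measured by LC/MS/MS (ESI, MRM negative mode), noncompartmental analysis.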

[2] = Half life in human liver S9 fraction at 100 uM; format: ADME, subcellular
Outline: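 Compound at 100 μM in 50 mM K2HPO4 pH 7.4 with 5 mM MgCl2. Started with 4 mg/mL human liver S9 at 37 °C. Samples at 0–24 h quenched with acetonitrile. Parent remaining measured by LC/MS/MS peak area relative to 0 h, and half-life calculated.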

[3] = AUC (0 to t) in dog plasma at 50 mg/kg, po qd for 4 days; format: ADME, organism-based, Canis lupus familiaris; parameters: dose 50 mg/kg, route oral
Outline: (§2)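 Oral gavage (dog gastric, monkey nasogastric), 50 mg/kg in 20% w/v hydroxypropyl-β-cyclodextrin in water, 2.5 mL/kg, once daily for 4 consecutive days. Blood sampled into K2EDTA at 1, 2, 4, 6, 12 and 24 h postdose on day 3. Prodrug in plasma quantified by LC/MS/MS, noncompartmental analysis.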

[4] = organism: Homo sapiens; assay: Half life in human plasma at 100 uM
[5] = test system: Rattus norvegicus; assay: Toxicity in rat assessed as change in body weight at 50 to 1800 mg/kg, po after 14 days; format: organism-based; parameters: dose 50-1800 mg/kg, route oral; settings: in vivo, 336 h
Outline: (§3)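 Rats (CD SD, 4–5 weeks, 76–100 g) given a single oral dose of 50, 300 or 1800 mg/kg, or vehicle (30% PEG400/30% Tween 20/20% corn oil/20% water). Observed daily for 14 days with daily body weights. Necropsy on day 15 with macroscopic examination and liver and paired kidney weights.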

[6] = test system: Rattus norvegicus; assay: Tmax in rat liver assessed as 2'-F-2'-C-Methyluridine-5''-TP level at 50 mg/kg, po; format: ADME, organism-based; parameters: dose 50 mg/kg, route oral; settings: in vivo; outline: as §1
[7] = Permeability by PAMPA assay; format: ADME; settings: read-out: permeability
Outline: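 PAMPA with a lecithin-in-dodecane (20 mg/mL) coated filter donor. Donor held 200 μg/mL compound in PBS pH 7.4 with 2% DMSO; acceptor held PBS with 2% DMSO. Left 24 h. Donor and acceptor concentrations measured by LC/MS/MS (MRM), and Pe calculated from concentrations, volumes, filter area and time.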

[8] = test system: Rattus norvegicus; assay: AUC (0 to infinity) in rat liver assessed as 2'-F-2'-C-Methyluridine-5''-TP level at 50 mg/kg, po; format: ADME, organism-based; parameters: time infinity, dose 50 mg/kg, route oral; settings: in vivo; outline: as §1
[9] = test system: Hepatitis C virus; assay: Antiviral activity against HCV infected in human clone A cells; format: functional, Hepacivirus hominis
Outline: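 Clone A replicon cells seeded at 1500 cells/well. Compounds serially diluted in G418-free culture medium and added, then incubated 4 days at 37 °C in 5% CO2. HCV RNA quantified by real-time RT-PCR as ΔCt relative to the mean no-drug control.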

[10] = test system: Canis familiaris; assay: Metabolic stability in dog liver assessed as 2'-F-2'-C-Methyluridine-5''-triphosphate level at 50 mg/kg, po; format: ADME, organism-based, Canis lupus familiaris; parameters: dose 50 mg/kg, route oral; settings: in vivo
Outline: (§4)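 Dogs and cynomolgus monkeys gavaged once daily with 50 mg/kg in 20% w/v hydroxypropyl-β-cyclodextrin for 4 days. At 4 h postdose on day 4, under pentobarbital, the liver was perfused with ice-cold saline via a portal cannula. Five lobe samples were snap-frozen and homogenized in 3 volumes of cold 70% methanol with 20 mM EDTA/EGTA. Prodrug and triphosphate measured by LC/MS/MS.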

[11] = AUC (0 to infinity) in dog plasma at 50 mg/kg, po qd for 4 days; format: ADME, organism-based, Canis lupus familiaris; parameters: time infinity, dose 50 mg/kg, route oral; outline: as §2
[12] = test system: Rattus norvegicus; assay: AUC (0 to t) in rat liver assessed as 2'-F-2'-C-Methyluridine-5''-TP level at 50 mg/kg, po; format: ADME, organism-based; parameters: dose 50 mg/kg, route oral; settings: in vivo; outline: as §1
[13] = test system: HepG2; assay: Cytotoxicity against human HepG2 cells at 100 uM; format: cell-based; settings: hepg2, 100 µM
Outline: (§5)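 Huh7, HepG2 and BxPC3 cells at 2 × 10^3 per well, CEM at 5 × 10^3 per well. Compound serially diluted from 100 μM, 8 days at 37 °C. MTS added for 2 h, absorbance read at 490 nm with medium-only blanks. CC50 taken relative to untreated cells.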

[14] = Half life in simulated intestinal fluid of pH 7.5 at 50 ug/mL; format: physicochemical
Outline: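 Compound at 50 μg/mL in simulated gastric fluid (pH 1.2) or simulated intestinal fluid (pH 7.5), 37 °C, 20 h. Injected by reverse-phase HPLC every 2 h, peak area at 260 nm.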

[15] = Cytotoxicity against human myeloid progenitor cells after 14 to 16 days
[16] = test system: Hepatitis C virus; assay: Antiviral activity against HCV infected in human clone A cells assessed as inhibition of cellular rRNA replication at 50 uM; format: functional, Hepacivirus hominis
[17] = test system: Rattus norvegicus; assay: Toxicity in rat assessed as mortality at 50 to 1800 mg/kg, po after 14 days; format: organism-based; parameters: dose 50-1800 mg/kg, route oral; settings: in vivo, 336 h; outline: as §3
[18] = test system: CCRF-CEM; assay: Cytotoxicity against human CEM cells at 100 uM; format: cell-based; outline: as §5
[19] = AUC (0 to infinity) in cynomolgus monkey plasma at 50 mg/kg, po qd for 4 days; format: ADME, organism-based, Macaca fascicularis; parameters: time infinity, dose 50 mg/kg, route oral; outline: as §2
[20] = test system: Rattus norvegicus; assay: Toxicity in rat assessed as change in liver weight at 50 to 1800 mg/kg, po after 14 days; format: organism-based; parameters: dose 50-1800 mg/kg, route oral; settings: in vivo, 336 h; outline: as §3
[21] = test system: Canis familiaris; assay: Metabolic stability in dog liver assessed as prodrug level at 50 mg/kg, po; format: ADME, organism-based, Canis lupus familiaris; parameters: dose 50 mg/kg, route oral; settings: in vivo; outline: as §4
[22] = Cmax in cynomolgus monkey plasma at 50 mg/kg, po qd for 4 days; format: ADME, organism-based, Macaca fascicularis; parameters: dose 50 mg/kg, route oral; outline: as §2
[23] = test system: Cynomolgus monkey; assay: Metabolic stability in cynomolgus monkey liver assessed as prodrug level at 50 mg/kg, po; format: ADME, organism-based, Macaca fascicularis; parameters: dose 50 mg/kg, route oral; settings: in vivo; outline: as §4
[24] = test system: Cynomolgus monkey; assay: Metabolic stability in cynomolgus monkey liver assessed as 2'-F-2'-C-Methyluridine-5''-triphosphate level at 50 mg/kg, po; format: ADME, organism-based, Macaca fascicularis; parameters: dose 50 mg/kg, route oral; settings: in vivo; outline: as §4
[25] = test system: Rattus norvegicus; assay: Toxicity in rat assessed as change in kidney weight at 50 to 1800 mg/kg, po after 14 days; format: organism-based; parameters: dose 50-1800 mg/kg, route oral; settings: in vivo, 336 h; outline: as §3
[26] = Cytotoxicity against HuH7 cells at 100 uM; format: cell-based; settings: human, huh-7, 100 µM; outline: as §5
[27] = Cytotoxicity against human erythroid progenitor cells after 14 to 16 days
[28] = Cytotoxicity against human BxPC3 cells at 100 uM; format: cell-based; settings: bxpc-3, 100 µM; outline: as §5
[29] = AUC (0 to t) in cynomolgus monkey plasma at 50 mg/kg, po qd for 4 days; format: ADME, organism-based, Macaca fascicularis; parameters: dose 50 mg/kg, route oral; outline: as §2
[30] = Cmax in dog plasma at 50 mg/kg, po qd for 4 days; format: ADME, organism-based, Canis lupus familiaris; parameters: dose 50 mg/kg, route oral; outline: as §2
[31] = Half life in simulated gastric fluid at pH 1.2 at 50 ug/mL; format: physicochemical
Outline: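 Compound at 50 μg/mL in simulated gastric fluid (pH 1.2) or simulated intestinal fluid (pH 7.5), 37 °C, 20 h. Injected by reverse-phase HPLC every 2 h, peak area at 260 nm. Percent parent remaining relative to 0 h, giving half-life.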

[32] = Tmax in cynomolgus monkey plasma at 50 mg/kg, po qd for 4 days; format: ADME, organism-based, Macaca fascicularis; parameters: dose 50 mg/kg, route oral; outline: as §2
[33] = Tmax in dog plasma at 50 mg/kg, po qd for 4 days; format: ADME, organism-based, Canis lupus familiaris; parameters: dose 50 mg/kg, route oral; outline: as §2
[34] = test system: Rattus norvegicus; assay: Toxicity in rat assessed as change in macroscopic pathology at 50 to 1800 mg/kg, po after 14 days; format: organism-based; parameters: dose 50-1800 mg/kg, route oral; settings: in vivo, 336 h; outline: as §3
[35] = test system: Hepatitis C virus NS5B S96T/N142T mutant; assay: Antiviral activity against HCV expressing NS5B polymerase S96T/N142T mutation infected in human ET-lunet cells
[36] = Cytotoxicity against human HepG2 cells assessed as inhibition of ribosomal DNA; format: cell-based
Outline: (§6)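 CEM or HepG2 cells at 1 × 10^4 per well, compound serially diluted from 100 μM, 14 days at 37 °C, 5% CO2. Medium with compound renewed on days 7 and 11. Total DNA extracted; mitochondrial COXII DNA and rDNA measured by multiplex quantitative PCR. ΔCt converted to log reduction, inhibition relative to untreated cells, and the 90% inhibitory concentration reported.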

[37] = Cytotoxicity against human HepG2 cells assessed as inhibition of mitochondrial DNA; format: cell-based; outline: as §6
[38] = test system: CCRF-CEM; assay: Cytotoxicity against human CEM cells assessed as inhibition of ribosomal DNA up to 100 uM; format: cell-based; outline: as §6
[39] = test system: Hepatitis C virus; assay: Antiviral activity against HCV expressing NS5B polymerase S282T mutation infected in clone A cells; format: functional, Hepacivirus hominis
Outline: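 Replicon cells seeded at 1500 (clone A) or 3000 (ET-lunet) per well. Serially diluted compound added in medium without G418, 4 days at 37 °C, 5% CO2. HCV RNA measured by real-time RT-PCR as ΔCt versus no-drug control. EC90 calculated; fold change of S282T mutant versus wild-type replicon EC90. At least three independent experiments.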

[40] = test system: Hepatitis C virus; assay: Antiviral activity against HCV infected in human ET-lunet cells; format: functional, Hepacivirus hominis
Outline: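 ET-lunet replicon cells seeded at 3000 cells/well. Compounds serially diluted in culture medium without G418 and added to cells, which were incubated 4 days at 37 °C in 5% CO2. HCV RNA replication measured by quantitative real-time RT-PCR as ΔCt against the mean no-drug control threshold cycle. EC90, the concentration giving 90% inhibition, was calculated.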

[41] = test system: CCRF-CEM; assay: Cytotoxicity against human CEM cells assessed as inhibition of mitochondrial DNA up to 100 uM; format: cell-based; outline: as §6

SMILES: COC(=O)[C@H](C)NP(=O)(OC[C@H]1O[C@@H](n2ccc(=O)[nH]c2=O)[C@](C)(F)[C@@H]1O)Oc1ccccc1 (some centres not stated)
- Cmax [1]: 1985 ng/g
- half-life at 100 µM [2]: 0.18 h
- AUC(0-t) at 96 h [3]: 418 ng·h/mL
- half-life at 100 µM [4]: 16.7 h
- Activity [5]: Non-toxic
- Tmax [6]: 6 h
- Papp [7]: 0.007 ×10⁻⁶ cm/s
- AUC [8]: 18968 ng·h/g
- EC90 ([9]; Hepatitis C virus): 0.91 µM
- Drug uptake [10]: 4960 ng/g
- AUC(0-inf) [11]: 420 ng·h/mL
- AUC [12]: 14206 ng·h/g
- Activity [13]: Non-toxic
- half-life at 50 ug/mL [14]: > 20 h
- IC50 [15]: > 50 µM
- inhibition at 50 µM [16]: 0%
- Activity [17]: Non-toxic
- Activity [18]: Non-toxic
- AUC(0-inf) [19]: 34 ng·h/mL
- Activity [20]: Non-toxic
- Drug uptake [21]: 5.24 ng/g
- Cmax [22]: 19 ng/mL
- Drug uptake [23]: 4.66 ng/g
- Drug uptake [24]: 26 ng/g
- Activity [25]: Non-toxic
- Activity [26]: Non-toxic
- IC50 [27]: > 50 µM
- Activity [28]: Non-toxic
- AUC(0-t) at 96 h [29]: 27 ng·h/mL
- Cmax [30]: 317 ng/mL
- half-life at 50 ug/mL [31]: 15.5 h
- Tmax [32]: 0.25 h
- Tmax [33]: 1 h
- Activity [34]: Non-toxic

SMILES: CC(C)OC(=O)[C@H](C)N[P@](=O)(OC[C@H]1O[C@@H](n2ccc(=O)[nH]c2=O)[C@](C)(F)[C@@H]1O)Oc1ccccc1 [SOFOSBUVIR]
- EC90 [35]: 0.11 µM
- EC90 [9]: 0.42 µM
- CC90 [36]: 68.6 µM
- CC90 [37]: 72.1 µM
- Activity [38]: Non-toxic
- EC90 [39]: 7.8 µM
- EC90 [40]: 0.23 µM
- Activity [41]: Non-toxic
